ChEMBL document CHEMBL1137696, “Preparation and in vitro evaluation of benzylsulfanyl benzoxazole derivatives as potential antituberculosis agents” (2009)
≈ marks a conversion by molar mass, not a printed value.

Experiments:
Format in all cases: functional
[1] = test system: Mycobacterium tuberculosis; experiment: Antimycobacterial activity against Mycobacterium tuberculosis CNCTC My 331/88 after 14 days by micromethod; details: CNCTC My 331/88, 336 h
How it was run: (§1)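 MIC by micromethod in Šula semisynthetic medium. Compounds added as DMSO solutions at 1000, 500, 250, 125, 62, 32, 16, 8, 4 and 2 µmol/L. Incubated at 37 °C and read at 14 and 21 days. MIC taken as the lowest concentration that inhibited mycobacterial growth, expressed in µmol/L. INH run as standard. Strains from CNCTC.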

[2] = test system: Mycobacterium tuberculosis; experiment: Antimycobacterial activity against Mycobacterium tuberculosis CNCTC My 331/88 after 21 days by micromethod; details: CNCTC My 331/88, 504 h; how it was run: as §1
Mycobacterium kansasii [3] = experiment: Antimycobacterial activity against Mycobacterium kansasii CNCTC My 235/80 after 7 days by micromethod; details: CNCTC My 235/80, 168 h
How it was run: (§2)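 Micromethod MIC in Šula semisynthetic medium, with compounds added as DMSO solutions at 1000, 500, 250, 125, 62, 32, 16, 8, 4 and 2 µmol/L. Cultures were incubated at 37 °C, and M. kansasii was read at 7, 14 and 21 days. MIC is the lowest concentration at which mycobacterial growth was inhibited. INH served as standard. Strain 6509/96 was a clinical isolate.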

Mycobacterium kansasii [4] = experiment: Antimycobacterial activity against Mycobacterium kansasii CNCTC My 235/80 after 14 days by micromethod; details: CNCTC My 235/80, 336 h; how it was run: as §2
Mycobacterium kansasii [5] = experiment: Antimycobacterial activity against Mycobacterium kansasii CNCTC My 235/80 after 21 days by micromethod; details: CNCTC My 235/80, 504 h; how it was run: as §2
Mycobacterium kansasii [6] = experiment: Antimycobacterial activity against Mycobacterium kansasii 6509/96 after 7 days by micromethod; details: 6509/96, 168 h; how it was run: as §2
Mycobacterium kansasii [7] = experiment: Antimycobacterial activity against Mycobacterium kansasii 6509/96 after 14 days by micromethod; details: 6509/96, 336 h; how it was run: as §2
Mycobacterium kansasii [8] = experiment: Antimycobacterial activity against Mycobacterium kansasii 6509/96 after 21 days by micromethod; details: 6509/96, 504 h; how it was run: as §2
Mycobacterium avium [9] = experiment: Antimycobacterial activity against Mycobacterium avium CNCTC My 330/88 after 14 days by micromethod; details: CNCTC My 330/88, 336 h; how it was run: as §1
Mycobacterium avium [10] = experiment: Antimycobacterial activity against Mycobacterium avium CNCTC My 330/88 after 21 days by micromethod; details: CNCTC My 330/88, 504 h; how it was run: as §1
K562 = experiment: Growth inhibition of human K562 cells
How it was run: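 K-562 suspension cultures in microplates were exposed to 10 concentrations of compound. Each well was diluted 1:50 in CASYTON and counted with a CASY 1 electronic cell analyzer (150 µm aperture), using the mean of three successive 0.4 mL counts. GI50 is the point where the concentration-response curve of cell counts/mL relative to control crosses the 50% line.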

L929 = experiment: Growth inhibition of mouse L929 cells
How it was run: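 Antiproliferative assay on adherent L-929 monolayers exposed to 10 concentrations of compound. Cells were fixed with glutaraldehyde, stained with 0.05% methylene blue for 15 min, washed, and the dye eluted with 0.33 N HCl. OD was read at 630 nm, and GI50 is the concentration giving 50% growth inhibition.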

HeLa = experiment: Cytotoxicity against human HeLa cells
How it was run: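 Adherent HeLa monolayers were incubated with 10 concentrations of compound, then glutaraldehyde-fixed and stained with 0.05% methylene blue for 15 min. After gentle washing, the stain was eluted with 0.33 N HCl and absorbance read at 630 nm. CC50 is the concentration causing 50% cytotoxic (lytic) effect.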

Row | SMILES | MIC [1] | MIC [2] | MIC (Mycobacterium kansasii [3]) | MIC (Mycobacterium kansasii [4]) | MIC (Mycobacterium kansasii [5]) | MIC (Mycobacterium kansasii [6]) | MIC (Mycobacterium kansasii [7]) | MIC (Mycobacterium kansasii [8]) | MIC (Mycobacterium avium [9]) | MIC (Mycobacterium avium [10]) | GI50 (K562) | GI50 (L929) | CC50 (HeLa)
1 | COc1ccc(CSc2nc3ccccc3o2)cc1 | 62 µM (≈ 16.8 µg/mL) | 125 µM (≈ 33.9 µg/mL) | 32 µM (≈ 8.68 µg/mL) | 32 µM (≈ 8.68 µg/mL) | 62 µM (≈ 16.8 µg/mL) | 32 µM (≈ 8.68 µg/mL) | 32 µM (≈ 8.68 µg/mL) | 62 µM (≈ 16.8 µg/mL) | 32 µM (≈ 8.68 µg/mL) | 62 µM (≈ 16.8 µg/mL) |  |  | 
2 | O=[N+]([O-])c1ccccc1CSc1nc2ccccc2o1 | > 250 µM | > 250 µM | 125 µM (≈ 35.8 µg/mL) | 125 µM (≈ 35.8 µg/mL) | > 125 µM | 62 µM (≈ 17.8 µg/mL) | > 62 µM | > 62 µM | > 125 µM | > 125 µM |  |  | 
3 | NC(=S)c1ccc(CSc2nc3ccccc3o2)cc1 | 8 µM (≈ 2.4 µg/mL) | 16 µM (≈ 4.81 µg/mL) | 8 µM (≈ 2.4 µg/mL) | 16 µM (≈ 4.81 µg/mL) | 16 µM (≈ 4.81 µg/mL) | 8 µM (≈ 2.4 µg/mL) | 16 µM (≈ 4.81 µg/mL) | 16 µM (≈ 4.81 µg/mL) | 32 µM (≈ 9.61 µg/mL) | 32 µM (≈ 9.61 µg/mL) | 9.4 µg/mL (≈ 31.3 µM) | 23.8 µg/mL (≈ 79.2 µM) | 23.6 µg/mL (≈ 78.6 µM)
4 | FC(F)(F)c1cccc(CSc2nc3ccccc3o2)c1 | 62 µM (≈ 19.2 µg/mL) | 125 µM (≈ 38.7 µg/mL) | 32 µM (≈ 9.9 µg/mL) | 32 µM (≈ 9.9 µg/mL) | 62 µM (≈ 19.2 µg/mL) | 32 µM (≈ 9.9 µg/mL) | 32 µM (≈ 9.9 µg/mL) | 62 µM (≈ 19.2 µg/mL) | 32 µM (≈ 9.9 µg/mL) | 32 µM (≈ 9.9 µg/mL) |  |  | 
5 | FC(F)(F)c1cc(CSc2nc3ccccc3o2)cc(C(F)(F)F)c1 | 62 µM (≈ 23.4 µg/mL) | 125 µM (≈ 47.2 µg/mL) | 62 µM (≈ 23.4 µg/mL) | 62 µM (≈ 23.4 µg/mL) | 125 µM (≈ 47.2 µg/mL) | 32 µM (≈ 12.1 µg/mL) | 32 µM (≈ 12.1 µg/mL) | 62 µM (≈ 23.4 µg/mL) | > 125 µM | > 125 µM |  |  | 
6 | N#Cc1cccc(CSc2nc3ccccc3o2)c1 | 125 µM (≈ 33.3 µg/mL) | 125 µM (≈ 33.3 µg/mL) | 32 µM (≈ 8.52 µg/mL) | 62 µM (≈ 16.5 µg/mL) | 125 µM (≈ 33.3 µg/mL) | 32 µM (≈ 8.52 µg/mL) | 62 µM (≈ 16.5 µg/mL) | 62 µM (≈ 16.5 µg/mL) | 62 µM (≈ 16.5 µg/mL) | 62 µM (≈ 16.5 µg/mL) |  |  | 
7 | O=[N+]([O-])c1cccc(CSc2nc3ccccc3o2)c1 | > 62 µM | 125 µM (≈ 35.8 µg/mL) | 32 µM (≈ 9.16 µg/mL) | > 32 µM | > 32 µM | 32 µM (≈ 9.16 µg/mL) | 32 µM (≈ 9.16 µg/mL) | > 32 µM | > 32 µM | > 62 µM |  |  | 
8 | O=[N+]([O-])c1ccc(CSc2nc3ccccc3o2)cc1 | > 62 µM | > 125 µM | 32 µM (≈ 9.16 µg/mL) | 32 µM (≈ 9.16 µg/mL) | > 62 µM | 32 µM (≈ 9.16 µg/mL) | 32 µM (≈ 9.16 µg/mL) | > 32 µM | > 32 µM | > 62 µM |  |  | 
9 | FC(F)(F)c1ccc(CSc2nc3ccccc3o2)cc1 | 125 µM (≈ 38.7 µg/mL) | 125 µM (≈ 38.7 µg/mL) | 32 µM (≈ 9.9 µg/mL) | 62 µM (≈ 19.2 µg/mL) | 125 µM (≈ 38.7 µg/mL) | 16 µM (≈ 4.95 µg/mL) | 32 µM (≈ 9.9 µg/mL) | 62 µM (≈ 19.2 µg/mL) | 62 µM (≈ 19.2 µg/mL) | 62 µM (≈ 19.2 µg/mL) |  |  | 
10 | Fc1cccc(CSc2nc3ccccc3o2)c1 | 62 µM (≈ 16.1 µg/mL) | 125 µM (≈ 32.4 µg/mL) | 32 µM (≈ 8.3 µg/mL) | 62 µM (≈ 16.1 µg/mL) | 125 µM (≈ 32.4 µg/mL) | 32 µM (≈ 8.3 µg/mL) | 32 µM (≈ 8.3 µg/mL) | 62 µM (≈ 16.1 µg/mL) | 32 µM (≈ 8.3 µg/mL) | 32 µM (≈ 8.3 µg/mL) |  |  | 
11 | Clc1ccccc1CSc1nc2ccccc2o1 | > 250 µM | > 250 µM | 32 µM (≈ 8.82 µg/mL) | 32 µM (≈ 8.82 µg/mL) | 62 µM (≈ 17.1 µg/mL) | 62 µM (≈ 17.1 µg/mL) | 62 µM (≈ 17.1 µg/mL) | 125 µM (≈ 34.5 µg/mL) | 125 µM (≈ 34.5 µg/mL) | 125 µM (≈ 34.5 µg/mL) |  |  | 
12 | c1ccc(CSc2nc3ccccc3o2)cc1 | 250 µM (≈ 60.3 µg/mL) | 500 µM (≈ 121 µg/mL) | 125 µM (≈ 30.2 µg/mL) | 250 µM (≈ 60.3 µg/mL) | 250 µM (≈ 60.3 µg/mL) | 32 µM (≈ 7.72 µg/mL) | 125 µM (≈ 30.2 µg/mL) | 250 µM (≈ 60.3 µg/mL) | 62 µM (≈ 15 µg/mL) | 125 µM (≈ 30.2 µg/mL) |  |  | 
13 | COc1cccc(CSc2nc3ccccc3o2)c1 | 125 µM (≈ 33.9 µg/mL) | 250 µM (≈ 67.8 µg/mL) | 32 µM (≈ 8.68 µg/mL) | 32 µM (≈ 8.68 µg/mL) | 62 µM (≈ 16.8 µg/mL) | 32 µM (≈ 8.68 µg/mL) | 32 µM (≈ 8.68 µg/mL) | 62 µM (≈ 16.8 µg/mL) | 32 µM (≈ 8.68 µg/mL) | 32 µM (≈ 8.68 µg/mL) |  |  | 
14 | Cc1ccc(CSc2nc3ccccc3o2)cc1 | > 500 µM | > 500 µM | 62 µM (≈ 15.8 µg/mL) | 62 µM (≈ 15.8 µg/mL) | 125 µM (≈ 31.9 µg/mL) | 62 µM (≈ 15.8 µg/mL) | 62 µM (≈ 15.8 µg/mL) | 125 µM (≈ 31.9 µg/mL) | 32 µM (≈ 8.17 µg/mL) | 62 µM (≈ 15.8 µg/mL) |  |  | 
